# Measurements collected from several papers.
# Lines come from different studies, so protocols differ.
# Target: Myosin light chain kinase 2, skeletal/cardiac muscle (MYLK2, Homo sapiens, UniProt Q9H1R3)
Compound,test,conditions,measurement,result
CS(=O)(=O)NCC[C@H](NC(=O)c1cncc2c1cnn2-c1ccc(F)cc1)c1ccnc(S(C)(=O)=O)c1,"cell-free assay, competition with immobilised ligand",1 µM,remaining binding,93%
CC(C)(O)[C@H]1CC[C@H](Nc2ccc3ncc(-c4cccc(C(F)(F)F)c4)n3n2)CC1,"enzyme activity, inhibitor",1 µM,remaining activity,96.7%
NS(=O)(=O)c1cc(NC(=O)C2(c3ccccc3Cl)CC2)ccc1Oc1cccc(Cl)c1,"cell-free assay, competition with immobilised ligand",1 µM,remaining binding,73%
O=C1c2ccccc2-c2n[nH]c3cccc1c23,"enzyme activity, inhibitor",0.5 µM,activity vs control,22.2%
COc1cc(Cl)c(C(=O)N[C@@H](CN[C@H]2CC[C@@H](N)CC2)Cc2ccc(C#N)cc2)cc1-c1ccc(CN[C@H](C)c2ccc(C)cc2)o1,"enzyme activity, inhibitor",1 µM,remaining activity,99%
CNC(=O)c1cc(Oc2ccc(NC(=O)Nc3ccc(Cl)c(C(F)(F)F)c3)cc2)ccn1,"enzyme activity, inhibitor",0.3 µM,inhibition,4%
O=C1NC(=O)c2cc(Nc3ccc(F)cc3)c(Nc3ccc(F)cc3)cc21,cell-free assay,0.5 µM,remaining signal,98.7%
CC(C)(C)c1nc(-c2cccc(NS(=O)(=O)c3c(F)cccc3F)c2F)c(-c2ccnc(N)n2)s1,"enzyme activity, inhibitor, radiometric",1 µM,remaining activity,112%
Cn1nc(C(F)(F)F)cc1-c1cnc(N2CCc3cc(S(=O)(=O)Nc4c(F)cc(Cl)cc4F)cc(N4CCCC4=O)c32)nc1,"cell-free assay, competition with immobilised ligand",1 µM,remaining binding,100%
Cc1sc(C(=O)NC2COC2)cc1-n1cc(NC(=O)Nc2c(F)cccc2Cl)cn1,"enzyme activity, inhibitor",10 µM,remaining activity,78.7%
CN([C@@H]1CCc2c(CC(=O)O)c3cc(S(C)(=O)=O)ccc3n2C1)S(=O)(=O)c1ccc(F)cc1,"cell-free assay, competition with immobilised ligand",1 µM,remaining binding,100%
COc1cc2c(N3CCN(C(=O)Nc4ccc(OC(C)C)cc4)CC3)ncnc2cc1OCCCN1CCCCC1,cell-free assay,0.5 µM,remaining signal,101%
O=C(Nc1cnn(-c2csc(C(=O)NC3COC3)c2)c1)Nc1ccccc1Cl,"enzyme activity, inhibitor",5 µM,remaining activity,89.9%
Nc1ncnc2occ(-c3ccc(NC(=O)Nc4cc(C(F)(F)F)ccc4F)cc3)c12,"enzyme activity, inhibitor",20 µM,remaining activity,1.4%
O=C1Nc2ccc(Cl)cc2C1=Cc1cc(Cl)c(O)c(Cl)c1,cell-free assay,0.5 µM,remaining signal,71.5%
C[C@H](c1ccnc(Nc2nc3ccc(-c4cc(N(C)C)ncn4)cc3[nH]2)c1)N1CCN(C(=O)CC(F)(F)F)CC1,"cell-free assay, competition with immobilised ligand",0.1 µM,remaining binding,92%
CCN(CC)CCNC(=O)c1c(C)[nH]c(/C=C2\C(=O)Nc3ccc(F)cc32)c1C,"enzyme activity, inhibitor",10 µM,inhibition,92%
CN(C)C(=O)Cn1cc(-c2nc([C@@](C)(c3ccc(-c4cnc(N)nc4)cc3)C3CC3)no2)cn1,"cell-free assay, competition with immobilised ligand",1 µM,remaining binding,100%
COc1cc2ncnc(Nc3ccc(Oc4ccccc4)cc3C)c2cc1OC,"enzyme activity, inhibitor",1 µM,inhibition,-4%
